According to ChEMBL document CHEMBL3621151, “Orally bioavailable Syk inhibitors with activity in a rat PK/PD model” (Bioorg Med Chem Lett, 2015):
The source made the active and inactive calls. The calls are words filed in the database; no cut-off is given here.

Key:
[1] = biological target: T1, Voltage-gated inwardly rectifying potassium channel KCNH2 (Homo sapiens, UniProt Q12809); experiment: Inhibition of human ERG by automated patch clamp assay
Blood = experiment: Drug level in rat blood at 1 mg/kg, iv; assay type: ADME, organism-based; conditions: in vivo
Summary of the method: (§1)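 Rats received a single iv dose of 1 mg/kg. Compound concentrations were measured in blood, liver and kidney and expressed as ng/g.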

Liver = experiment: Drug level in rat liver at 1 mg/kg, iv; assay type: ADME, organism-based; conditions: in vivo; summary of the method: as §1
Kidney = experiment: Drug level in rat kidney at 1 mg/kg, iv; assay type: ADME, organism-based; conditions: in vivo; summary of the method: as §1
Rattus norvegicus [2] = experiment: In vivo inhibition of Syk in Lewis rat assessed as reduction in antiCD32-antibody-induced SLP76 phosphorylation in peripheral blood monocytes at 3 mg/kg, po measured after 2 hrs relative to vehicle-treated control; assay type: functional
Summary of the method: (§2)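 Lewis rats were given a single oral dose of 3 mg/kg. Blood was sampled at 2, 4, 8 and 24 h for compound levels. Ex vivo, peripheral blood monocytes were stimulated through FcγR with anti-CD32 antibody, and SLP76 phosphorylation was quantified as % pSLP76.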

Rattus norvegicus [3] = experiment: In vivo inhibition of Syk in Lewis rat assessed as reduction in antiCD32-antibody-induced SLP76 phosphorylation in peripheral blood monocytes at 3 mg/kg, po measured after 4 hrs relative to vehicle-treated control; assay type: functional; summary of the method: as §2
Rattus norvegicus [4] = experiment: In vivo inhibition of Syk in Lewis rat assessed as reduction in antiCD32-antibody-induced SLP76 phosphorylation in peripheral blood monocytes at 3 mg/kg, po measured after 8 hrs relative to vehicle-treated control; assay type: functional; summary of the method: as §2
Rattus norvegicus [5] = experiment: In vivo inhibition of Syk in Lewis rat assessed as reduction in antiCD32-antibody-induced SLP76 phosphorylation in peripheral blood monocytes at 3 mg/kg, po measured after 24 hrs relative to vehicle-treated control; assay type: functional, organism-based; summary of the method: as §2
[6] = Drug uptake in Lewis rat blood at 3 mg/kg, po measured after 2 hrs; assay type: ADME, organism-based; conditions: read-out: Drug uptake; summary of the method: as §2
[7] = Drug uptake in Lewis rat blood at 3 mg/kg, po measured after 4 hrs; assay type: ADME, organism-based; conditions: read-out: Drug uptake; summary of the method: as §2
[8] = Drug uptake in Lewis rat blood at 3 mg/kg, po measured after 8 hrs; assay type: ADME, organism-based; conditions: read-out: Drug uptake; summary of the method: as §2
[9] = Drug uptake in Lewis rat blood at 3 mg/kg, po measured after 24 hrs; assay type: ADME, organism-based; conditions: read-out: Drug uptake; summary of the method: as §2
Aurora kinase A = biological target: T2, Aurora kinase A (Homo sapiens, UniProt O14965); experiment: Inhibition of aurora A kinase (unknown origin) by enzymatic assay
T2 sequence (O14965 whole entry): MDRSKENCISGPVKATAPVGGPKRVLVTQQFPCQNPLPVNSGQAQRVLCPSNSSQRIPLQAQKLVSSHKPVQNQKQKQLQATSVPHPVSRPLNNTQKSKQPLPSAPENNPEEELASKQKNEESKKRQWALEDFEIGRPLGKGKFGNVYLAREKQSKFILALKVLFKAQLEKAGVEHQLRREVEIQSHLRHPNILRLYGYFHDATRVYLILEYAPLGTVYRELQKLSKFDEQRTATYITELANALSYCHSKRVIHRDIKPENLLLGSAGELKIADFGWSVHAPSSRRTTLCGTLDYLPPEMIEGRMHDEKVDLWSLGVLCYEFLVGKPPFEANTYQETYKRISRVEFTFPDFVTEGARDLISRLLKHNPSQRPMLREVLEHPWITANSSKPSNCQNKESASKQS

Aurora kinase B = Aurora kinase B (Homo sapiens, UniProt Q96GD4); experiment: Inhibition of aurora B kinase (unknown origin) by cell based assay
Chain of Aurora kinase B (Q96GD4 whole entry): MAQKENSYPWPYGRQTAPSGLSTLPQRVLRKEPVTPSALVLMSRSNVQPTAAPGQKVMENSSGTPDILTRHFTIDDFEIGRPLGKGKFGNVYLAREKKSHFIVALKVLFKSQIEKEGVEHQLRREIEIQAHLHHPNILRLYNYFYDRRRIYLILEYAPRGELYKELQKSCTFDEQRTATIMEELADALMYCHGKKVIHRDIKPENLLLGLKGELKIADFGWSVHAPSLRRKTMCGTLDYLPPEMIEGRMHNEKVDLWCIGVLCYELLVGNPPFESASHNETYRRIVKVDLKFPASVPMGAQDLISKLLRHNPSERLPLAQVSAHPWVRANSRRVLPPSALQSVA

Salmonella typhimurium = experiment: Toxicity in Salmonella typhimurium by Ames test; assay type: organism-based; conditions: salmonella enterica subsp. enterica serovar typhimurium
[10] = Toxicity in micronucleus (unknown origin) by micronucleus test
[11] = biological target: T3, Tyrosine-protein kinase SYK (Homo sapiens, UniProt P43405)
[12] = biological target: T3, Tyrosine-protein kinase SYK; experiment: Inhibition of Syk in anti-igM stimulated human Ramos B cells assessed as phospho-BLNK level preincubated for 30 mins followed by anti-IgM stimulation measured after 15 mins by flow cytometric analysis; assay type: cell-based
[13] = biological target: T3, Tyrosine-protein kinase SYK; experiment: Inhibition of Syk in anti-CD32 stimulated CD14+ human monocytes in presence of 90% human blood assessed as phospho-SLP76 level preincubated for 30 mins followed by anti-CD32 stimulation measured after 5 mins by flow cytometric analysis
[14] = Clearance in Sprague-Dawley rat at 1 mg/kg, iv and 3 mg/kg, po administered as cassette dosing; assay type: ADME, organism-based; conditions: in vivo
Summary of the method: (§3)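 Cassette dosing in Sprague Dawley rats: iv 1 mg/kg in NMP/PEG200 (3:7) and po 3 mg/kg in CMC/water/Tween (0.5:99:0.5). Dose-normalized values are marked as such.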

[15] = Volume of distribution at steady state in Sprague-Dawley rat at 1 mg/kg, iv and 3 mg/kg, po administered as cassette dosing; assay type: ADME, organism-based; conditions: in vivo, read-out: Vdss; summary of the method: as §3
[16] = Mean residence time in Sprague-Dawley rat at 1 mg/kg, iv and 3 mg/kg, po administered as cassette dosing; assay type: ADME, organism-based; conditions: in vivo; summary of the method: as §3
[17] = Oral bioavailability in Sprague-Dawley rat at 3 mg/kg administered as cassette dosing; assay type: ADME, organism-based; conditions: in vivo; summary of the method: as §3
Rattus norvegicus [18] = experiment: Dose normalized Cmax in Sprague-Dawley rat at 1 mg/kg, iv and 3 mg/kg, po administered as cassette dosing; assay type: ADME, organism-based; conditions: in vivo; summary of the method: as §3
[19] = biological target: T1, Voltage-gated inwardly rectifying potassium channel KCNH2; experiment: Inhibition of human ERG by binding assay
Liver microsome [20] = experiment: Drug metabolism in rat liver microsomes assessed as pyrazole hydroxylation; assay type: ADME
Liver microsome [21] = experiment: Drug metabolism in rat liver microsomes assessed as pyrazole N-demethylation; assay type: ADME
Liver microsome [22] = experiment: Drug metabolism in rat liver microsomes assessed as lactam hydroxylation; assay type: ADME
Liver microsome [23] = experiment: Drug metabolism in human liver microsomes assessed as pyrazole hydroxylation; assay type: ADME
Liver microsome [24] = experiment: Drug metabolism in human liver microsomes assessed as pyrazole N-demethylation; assay type: ADME
Liver microsome [25] = experiment: Drug metabolism in human liver microsomes assessed as lactam hydroxylation; assay type: ADME
Rattus norvegicus [26] = experiment: Dose normalized AUC in Sprague-Dawley rat at 3 mg/kg, po administered as cassette dosing; assay type: ADME, organism-based; conditions: in vivo; summary of the method: as §3
[27] = Solubility in pH 6.8 solution; assay type: physicochemical
[28] = Protein binding in human; assay type: ADME, organism-based; conditions: plasma, read-out: PB (converted)
[29] = Half life in rat liver microsomes; assay type: ADME
[30] = biological target: T1, Voltage-gated inwardly rectifying potassium channel KCNH2; experiment: Inhibition of human ERG at 30 uM by manual patch clamp assay
[31] = Ratio of drug level in liver to blood in rat at 1 mg/kg, iv; assay type: ADME, organism-based
Summary of the method: (§4)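 Rats received a single 1 mg/kg iv dose. Compound levels were then measured in blood, liver and kidney and expressed as ng/g of matrix. The ratio is tissue level over blood level.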

[32] = Ratio of drug level in kidney to blood in rat at 1 mg/kg, iv; assay type: ADME, organism-based; summary of the method: as §4

T1 sequence (Q12809 whole entry): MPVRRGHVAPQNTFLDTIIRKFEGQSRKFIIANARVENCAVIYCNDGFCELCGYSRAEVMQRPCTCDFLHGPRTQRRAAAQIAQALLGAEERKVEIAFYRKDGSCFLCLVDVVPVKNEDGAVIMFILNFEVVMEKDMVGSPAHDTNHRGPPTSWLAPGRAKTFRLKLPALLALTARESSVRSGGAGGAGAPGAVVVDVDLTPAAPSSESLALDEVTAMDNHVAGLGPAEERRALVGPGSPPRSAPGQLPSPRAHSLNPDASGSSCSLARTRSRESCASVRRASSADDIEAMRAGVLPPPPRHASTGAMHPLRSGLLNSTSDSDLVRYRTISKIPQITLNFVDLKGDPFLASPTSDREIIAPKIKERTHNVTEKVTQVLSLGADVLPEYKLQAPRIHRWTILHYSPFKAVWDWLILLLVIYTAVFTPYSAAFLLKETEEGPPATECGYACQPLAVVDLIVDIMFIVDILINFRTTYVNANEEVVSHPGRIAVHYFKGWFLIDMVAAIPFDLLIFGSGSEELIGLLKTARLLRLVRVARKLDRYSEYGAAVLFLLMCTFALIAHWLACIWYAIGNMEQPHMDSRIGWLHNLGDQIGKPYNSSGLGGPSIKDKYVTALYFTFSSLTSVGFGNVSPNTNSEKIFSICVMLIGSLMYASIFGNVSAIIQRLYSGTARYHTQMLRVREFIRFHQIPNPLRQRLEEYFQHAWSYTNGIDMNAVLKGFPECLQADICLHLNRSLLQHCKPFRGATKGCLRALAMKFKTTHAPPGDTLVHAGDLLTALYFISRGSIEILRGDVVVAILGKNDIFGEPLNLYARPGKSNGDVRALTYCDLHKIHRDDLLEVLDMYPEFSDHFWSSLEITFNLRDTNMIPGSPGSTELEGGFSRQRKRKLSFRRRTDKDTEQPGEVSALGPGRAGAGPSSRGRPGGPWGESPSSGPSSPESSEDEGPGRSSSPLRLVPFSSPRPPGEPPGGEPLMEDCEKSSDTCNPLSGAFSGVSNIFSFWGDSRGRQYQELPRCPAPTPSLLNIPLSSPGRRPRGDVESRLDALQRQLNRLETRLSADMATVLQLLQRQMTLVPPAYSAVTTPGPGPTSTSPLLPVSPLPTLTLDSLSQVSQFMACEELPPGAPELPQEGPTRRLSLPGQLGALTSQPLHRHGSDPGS

Structure (SMILES)	IC50 [1] [nM]	Drug uptake (Blood) [ng/g]	Drug uptake (Liver) [ng/g]	Drug uptake (Kidney) [ng/g]	IC50 (Aurora kinase A) [nM]	IC50 [11] [nM]	IC50 [12] [nM]	IC50 [13] [nM]	clearance [14] [mL/min/kg]	Vd [15] [L/kg]	MRT [16] [h]	bioavailability [17] [%]	Cmax/dose (Rattus norvegicus [18]) [nM]	Drug metabolism (Liver microsome [20])	Drug metabolism (Liver microsome [21])	Drug metabolism (Liver microsome [22])	Drug metabolism (Liver microsome [23])	Drug metabolism (Liver microsome [24])	Drug metabolism (Liver microsome [25])	also measured
C[C@@H](Oc1nc(-c2cnn(C(F)F)c2)cc2ncsc12)[C@H]1CNC(=O)O1	> 30000	1014	2134	1433	57	38	284	522	4	1.3	6	88	917	metabolite_detected	metabolite_detected	metabolite_detected	metabolite_detected	metabolite_detected	metabolite_detected	inhibition in vivo at 3 mg/kg (Rattus norvegicus [2]): 78%; inhibition in vivo at 3 mg/kg (Rattus norvegicus [3]): 79%; inhibition in vivo at 3 mg/kg (Rattus norvegicus [4]): 60%; inhibition (Rattus norvegicus [5]): inactive; concentration at 2 h [6]: 1930 nM; concentration at 4 h [7]: 1340 nM; concentration at 8 h [8]: 827 nM; concentration at 24 h [9]: 40 nM; IC50 (Aurora kinase B): 110 nM; Activity (Salmonella typhimurium): Non-toxic; Activity [10]: Toxic; IC50 [19]: > 30000 nM
C[C@@H](Oc1cc(-c2cnn(C)c2)cc2nscc12)[C@H]1CNC(=O)C1					576	46	161	298	45	2.4	0.9	30	94	metabolite_detected	metabolite_detected	metabolite_detected	metabolite_detected	metabolite_detected	metabolite_detected	AUC/dose (Rattus norvegicus [26]): 1056 nM.hr/(mg/kg); solubility [27]: > 1000 µM; fraction unbound [28]: 0.2; half-life [29]: 0.567 h
C[C@@H](Oc1cc(-c2cnn(C)c2)cc2ncsc12)[C@H]1CNC(=O)C1						33	89	186												
NC(=O)c1nnc(N[C@@H]2CCCC[C@@H]2N)nc1Nc1cccc2cc[nH]c12	28000	41	9175	3866									80							inhibition (INH) [30]: Not Active; Kp [31]: 100; Kp [32]: 100
C[C@@H](Oc1cc(-c2cnn(C(F)F)c2)cc2nscc12)[C@H]1CNC(=O)C1						57	340	1020			2.6		263							
C[C@@H](Oc1cc(-c2cnn(C(F)F)c2)cc2ncsc12)[C@H]1CNC(=O)O1						9	107	230			4.7		803							
